Calls of active or inactive are those of the source. No cut-off for these calls is given here.
Legend:
[1] = Permeability across apical to basal side in human Caco-2 cells at 1 uM measured up to 120 min by LC-MS analysis; type: ADME, cell-based; details: time <= 120, dose 1 µM, read-out: permeability
[2] = target: T1, Cathepsin S (Homo sapiens, UniProt P25774); assay: Inhibition of Cathepsin S in human Raji cells assessed as increase in Lip10 accumulation after 24 hrs by SDS-PAGE analysis; type: cell-based
Method in brief: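 Human Raji cells, an antigen-presenting B-lymphocyte line, used for the target-engagement read-out. Inhibition is scored as intracellular accumulation of the CatS substrate Lip10, the invariant-chain-derived propeptide.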

[3] = target: T1, Cathepsin S; assay: Inhibition of recombinant human Cathepsin S expressed in baculovirus infected insect cells using Z-VVR-AMC as substrate preincubated for 15 mins followed by substrate addition and measured after 10 mins by fluorescence assay
[4] = target: Procathepsin L (Homo sapiens) (UniProt P07711); assay: Inhibition of human liver Cathepsin L using Z-VVR-AMC as substrate at 10 uM preincubated for 15 mins followed by substrate addition and measured after 10 mins by fluorescence assay relative to control; details: time 25.0 min
[5] = organism: Homo sapiens; assay: Selectivity ratio of inhibition of human liver Cathepsin B to inhibition of recombinant human Cathepsin S
[6] = target: T2, Cathepsin K (Homo sapiens) (UniProt P43235); assay: Inhibition of recombinant human Cathepsin K expressed in baculovirus infected insect cells using Z-FR-AMC as substrate at 10 uM preincubated for 15 mins followed by substrate addition and measured after 10 mins by fluorescence assay relative to control; details: time 25.0 min
T2 sequence (whole entry): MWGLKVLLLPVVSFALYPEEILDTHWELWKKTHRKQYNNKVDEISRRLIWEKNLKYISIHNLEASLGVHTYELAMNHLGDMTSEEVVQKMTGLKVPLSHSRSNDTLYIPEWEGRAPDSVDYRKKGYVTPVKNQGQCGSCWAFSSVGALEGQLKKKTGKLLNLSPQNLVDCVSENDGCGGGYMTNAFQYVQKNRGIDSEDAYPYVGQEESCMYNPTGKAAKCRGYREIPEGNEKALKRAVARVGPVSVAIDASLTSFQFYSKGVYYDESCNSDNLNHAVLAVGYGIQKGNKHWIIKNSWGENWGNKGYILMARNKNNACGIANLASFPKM

[7] = organism: Homo sapiens; assay: Selectivity ratio of inhibition of human liver Cathepsin L to inhibition of recombinant human Cathepsin S
[8] = organism: Homo sapiens; assay: Selectivity ratio of inhibition of recombinant human Cathepsin K to inhibition of recombinant human Cathepsin S
[9] = target: Cathepsin B (Homo sapiens) (UniProt P07858); assay: Inhibition of human liver Cathepsin B using Z-VVR-AMC as substrate at 10 uM preincubated for 15 mins followed by substrate addition and measured after 10 mins by fluorescence assay relative to control; details: time 25.0 min
[10] = target: T2, Cathepsin K (Homo sapiens); assay: Inhibition of recombinant human Cathepsin K expressed in baculovirus infected insect cells using Z-FR-AMC as substrate up to 100 uM preincubated for 15 mins followed by substrate addition and measured after 10 mins by fluorescence assay relative to control; details: time 25.0 min

T1 sequence (P25774 whole entry): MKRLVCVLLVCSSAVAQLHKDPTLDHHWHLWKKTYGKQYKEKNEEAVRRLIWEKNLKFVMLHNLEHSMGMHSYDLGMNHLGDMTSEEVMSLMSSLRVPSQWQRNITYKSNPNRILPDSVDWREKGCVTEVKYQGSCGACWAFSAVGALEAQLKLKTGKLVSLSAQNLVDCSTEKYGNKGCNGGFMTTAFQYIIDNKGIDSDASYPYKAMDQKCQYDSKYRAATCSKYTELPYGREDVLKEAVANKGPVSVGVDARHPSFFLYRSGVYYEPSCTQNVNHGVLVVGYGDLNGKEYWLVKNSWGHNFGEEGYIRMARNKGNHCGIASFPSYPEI
Procathepsin L (Homo sapiens), sequence (P07711 114-333 limits assumed): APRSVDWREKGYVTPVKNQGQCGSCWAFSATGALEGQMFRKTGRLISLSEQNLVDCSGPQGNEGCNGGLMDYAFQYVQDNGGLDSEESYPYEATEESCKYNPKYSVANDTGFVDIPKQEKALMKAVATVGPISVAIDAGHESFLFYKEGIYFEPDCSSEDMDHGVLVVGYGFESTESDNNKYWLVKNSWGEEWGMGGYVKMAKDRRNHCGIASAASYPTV

## N#CC1(NC(=O)[C@H](CS(=O)(=O)N2CCN(c3ccccn3)CC2)NC(=O)Cc2cccs2)CC1
[1]
  Papp A→B at 2 h, 1 µM: 0.4 ×10⁻⁶ cm/s
[2]
  EC50: 1100 nM
[3]
  Ki: 0.2 nM

## N#CC1(NC(=O)[C@H](CS(=O)(=O)N2CCN(c3ccccn3)CC2)Nc2cccnc2)CC1
[1]
  Papp A→B at 2 h, 1 µM: 0.33 ×10⁻⁶ cm/s
[3]
  Ki: 0.25 nM

## N#CC1(NC(=O)CCS(=O)(=O)N2CCN(c3ccccn3)CC2)CC1
[3]
  Ki: 800 nM

## N#CC1(NC(=O)[C@H](CS(=O)(=O)C[C@H]2CCC(=O)N2)N[C@@H](c2ccc(F)cc2)C(F)(F)F)CC1
[3]
  Ki: ≤ 100 nM

## Cc1cc(CC(=O)N[C@@H](CS(=O)(=O)N2CCN(c3ccccn3)CC2)C(=O)NC2(C#N)CC2)on1
[4]
  inhibition: < 26%
[5]
  Selectivity ratio: > 30000
[6]
  inhibition: < 16%
[7]
  Selectivity ratio: > 30000
[8]
  Selectivity ratio: > 30000
[9]
  inhibition: < 8%
[3]
  Ki: 0.345 nM

## N#CC1(NC(=O)[C@@H](Cc2ccccc2)CS(=O)(=O)N2CCN(c3ccccn3)CC2)CC1
[3]
  Ki: 290 nM

## CNC(=O)CCS(=O)(=O)N1CCN(c2ccc3nncn3n2)CC1
[10]
  inhibition: inactive
[3]
  Ki: 700 nM

— ChEMBL document CHEMBL4665785 (J Med Chem, 2020)
